Test results reported in ChEMBL document CHEMBL1151910, “Synthesis and antirhinovirus activity of new 3-benzyl chromene and chroman derivatives” (Bioorg Med Chem, 2009).

Columns and labels:
[1] = Cytotoxicity against human HeLa Ohio cells assessed as maximal non-cytotoxic concentration after 3 days by XTT assay; type: cell-based; settings: read-out: MNCC
rhinovirus A1B [2] = assay: Antiviral activity against HRV 1B infected in human HeLa Ohio cells assessed as reduction in viral plaque formation after 3 days by neutral red uptake assay; type: functional, organism-based, Human rhinovirus 1B; settings: Rhinovirus A, 72 h
Method in brief: (§1)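 HeLa (Ohio) monolayers were infected with enough virus for about 100 plaques per well, adsorbed 1 h at 33 °C, then overlaid with plaque medium with or without fourfold drug dilutions. After 3 days at 33 °C, cells were stained with neutral red (0.2 mg/mL in PBS pH 7.4) and plaques counted. IC50 was read from a plot of % plaque reduction vs log dose against mock-treated control.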

rhinovirus B14 [3] = assay: Antiviral activity against HRV 14 infected in human HeLa Ohio cells assessed as reduction in viral plaque formation at maximum non-cytotoxic concentration after 3 days by neutral red uptake assay; type: functional
Method in brief: (§2)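 Plaque reduction on HeLa (Ohio) monolayers, with dosing starting from the maximum non-cytotoxic concentration. Virus was adsorbed 1 h at 33 °C, then cells got plaque overlay with fourfold drug dilutions, 3 days at 33 °C, and neutral red staining. Values are % plaque reduction at that concentration vs mock-treated control.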

[4] = Therapeutic index, ratio of TC50 for human HeLa Ohio cells to IC50 for HRV1B infected in human HeLa Ohio cells; type: cell-based; settings: read-out: TI
rhinovirus B14 [5] = assay: Antiviral activity against HRV 14 infected in human HeLa Ohio cells assessed as reduction in viral plaque formation after 3 days by neutral red uptake assay; type: functional, organism-based; method in brief: as §1
[6] = Cytotoxicity against human HeLa Ohio cells after 3 days by XTT assay; type: cell-based; settings: read-out: TC50
rhinovirus A1B [7] = assay: Antiviral activity against HRV 1B infected in human HeLa Ohio cells assessed as reduction in viral plaque formation at maximum non-cytotoxic concentration after 3 days by neutral red uptake assay; type: functional, Human rhinovirus 1B; method in brief: as §2

SMILES: Clc1ccc(C2CCc3cc(Cl)ccc3O2)cc1 (stereo unspecified)
- MNTC at 72 h [1]: 25 µM

SMILES: Clc1ccc2c(c1)CC(Cc1ccccc1)CO2 (stereo unspecified)
- MNTC at 72 h [1]: 25 µM

SMILES: Clc1ccc2c(c1)C/C(=C/c1ccccc1)CO2
- MNTC at 72 h [1]: 25 µM

SMILES: C1=C(Cc2ccccc2)COc2ccccc21
- MNTC at 72 h [1]: 25 µM

SMILES: c1ccc(CC2COc3ccccc3C2)cc1 (stereo unspecified)
- MNTC at 72 h [1]: 25 µM

SMILES: C(=C1/COc2ccccc2C1)/c1ccccc1
- MNTC at 72 h [1]: 25 µM

SMILES: O[C@H]1c2cc(Cl)ccc2OC[C@H]1Cc1ccc(Cl)cc1 (relative stereo)
- MNTC at 72 h [1]: 25 µM

SMILES: O[C@H]1c2ccccc2OC[C@H]1Cc1ccc(Cl)cc1 (relative stereo)
- MNTC at 72 h [1]: 12.5 µM

SMILES: O[C@H]1c2ccccc2OC[C@H]1Cc1ccccc1 (relative stereo)
- MNTC at 72 h [1]: 25 µM
- IC50 (rhinovirus A1B [2]): 3.49 µM
- inhibition (INH) (rhinovirus B14 [3]): 15.9%
- selectivity ratio [4]: 43
- IC50 (rhinovirus B14 [5]; Rhinovirus B, HeLa, 72 h): > 25 µM
- CC50 at 72 h [6]: 150 µM
- inhibition (INH) (rhinovirus A1B [7]): 50%

SMILES: O[C@H]1c2ccccc2OC[C@@H]1Cc1ccccc1 (relative stereo)
- MNTC at 72 h [1]: 25 µM
- IC50 (rhinovirus A1B [2]): 3.59 µM
- selectivity ratio [4]: > 55.7
- IC50 (rhinovirus B14 [5]; hela): Not Active
- CC50 at 72 h [6]: > 200 µM
- inhibition (INH) (rhinovirus A1B [7]): 50%
